Type in all cases: functional
The test system of experiment [1] is Porphyromonas gingivalis. Nature of the experiment: Antimicrobial activity against Porphyromonas gingivalis W50. The method, boiled down: (§1)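 Planktonic growth of P. gingivalis ATCC 33277 (fimbriated) and W50 (afimbriated) in 96-well plates, starting inoculum ~5.0 × 10^7 CFU per well. MIC determined, and mean generation time measured with DMSO alone or with drug at 31.25 and 62.5 μM. MGT differences were tested at P < 0.05.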

Experiment [2] relates to Porphyromonas gingivalis. Nature of the experiment: Antimicrobial activity against Porphyromonas gingivalis W50 assessed as mean generation time at 31.25 uM. An outline of the steps: as §1
Experiment [3] deals with Porphyromonas gingivalis. The experiment can be described thus: Antimicrobial activity against Porphyromonas gingivalis W50 assessed as mean generation time at 62.5 uM. An outline of the steps: as §1
Experiment [4] deals with Porphyromonas gingivalis. Nature of the experiment: Antimicrobial activity against Porphyromonas gingivalis assessed as reduction in biovolume at 12.5 uM after 18 hrs. The method, boiled down:
(§2)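 Three-channel flow cell inoculated with 1 ml of exponential ATCC 33277 culture at 5 × 10^8 cells/ml, left 1 h, then fed 0.2 ml/min of 5×-diluted supplemented brain heart infusion. At 18 h, 1 ml of 12.5 or 125 μM compound in sterile water (water control) was injected per channel for 30 min, followed by a 10 min medium wash. BacLight in situ, CLSM (63×, 2 μm sections, 488/568 nm), five random images per replicate, COMSTAT analysis; mean ± SD of three biological replicates.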

Experiment [5] deals with Porphyromonas gingivalis. The experiment can be described thus: Antimicrobial activity against Porphyromonas gingivalis assessed as reduction in thickness of biofilm at 12.5 uM after 18 hrs. An outline of the steps: as §2
Experiment [6] has as its system Porphyromonas gingivalis. The experiment can be described thus: Antimicrobial activity against Porphyromonas gingivalis assessed as surface area/biovolume ratio at 12.5 uM after 18 hrs. The method, boiled down: as §2
Experiment [7] has as its system Porphyromonas gingivalis. Nature of the experiment: Antimicrobial activity against Porphyromonas gingivalis assessed as reduction in surface area of substratum occupied by cells at 12.5 uM after 18 hrs. Also noted: scale not given: the % may be the effect or the level left. The method, boiled down:
as §2

The subject of experiment [8] is Porphyromonas gingivalis. Nature of the experiment: Antimicrobial activity against Porphyromonas gingivalis assessed as reduction in average number of microcolonies at 12.5 uM after 18 hrs. An outline of the steps:
as §2

In experiment [9] the test system is Porphyromonas gingivalis. Nature of the experiment: Antimicrobial activity against Porphyromonas gingivalis assessed as reduction in average number of microcolony area at 12.5 uM after 18 hrs. An outline of the steps:
as §2

In experiment [10] the test system is Porphyromonas gingivalis. The experiment can be described thus: Antimicrobial activity against Porphyromonas gingivalis ATCC 33277. The method, boiled down:
as §1

Experiment [11] relates to Porphyromonas gingivalis. Nature of the experiment: Antimicrobial activity against Porphyromonas gingivalis ATCC 33277 assessed as mean generation time at 31.25 uM. The method, boiled down:
as §1

Experiment [12] has as its system Porphyromonas gingivalis. The experiment can be described thus: Antimicrobial activity against Porphyromonas gingivalis ATCC 33277 assessed as mean generation time at 62.5 uM. An outline of the steps:
as §1

For experiment [13], the system named is Porphyromonas gingivalis. Nature of the experiment: Antimicrobial activity against Porphyromonas gingivalis ATCC 33277 assessed as reduction of biofilm formation after 24 hrs. The method, boiled down: (§3)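 Static 96-well biofilm model with P. gingivalis ATCC 33277, grown 24 h with drug. Biofilm mass was quantified by crystal violet. Results are means of 12 replicates, compared with untreated and DMSO controls by one-way ANOVA with Scheffe multiple comparison.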

The subject of experiment [14] is Porphyromonas gingivalis. Nature of the experiment: Antimicrobial activity against Porphyromonas gingivalis ATCC 33277 assessed as reduction of biofilm formation at 125 uM after 24 hrs. An outline of the steps: as §3
The subject of experiment [15] is Porphyromonas gingivalis. Nature of the experiment: Antimicrobial activity against Porphyromonas gingivalis ATCC 33277 assessed as reduction of biofilm formation at 0.1 uM after 24 hrs. An outline of the steps:
as §3

Experiment [16] relates to Porphyromonas gingivalis. The experiment can be described thus: Antimicrobial activity against Porphyromonas gingivalis assessed as reduction in surface area of substratum occupied by cells at 125 uM after 18 hrs. The arrangement: scale not given: the % may be the effect or the level left. An outline of the steps:
as §2

Experiment [17] has as its system Porphyromonas gingivalis. Nature of the experiment: Antimicrobial activity against Porphyromonas gingivalis ATCC 33277 assessed as thickness of biofilm at 12.5 uM after 18 hrs by confocal laser scanning microscopy. The method, boiled down: as §2
The subject of experiment [18] is Porphyromonas gingivalis. Nature of the experiment: Antimicrobial activity against Porphyromonas gingivalis ATCC 33277 assessed as thickness of biofilm at 125 uM after 18 hrs by confocal laser scanning microscopy. The method, boiled down:
as §2

≈ marks a conversion by molar mass, not a printed value. Where “and” joins values, the source holds several entries; their conditions need not be identical. Equal entries are not always repeated. Calls of active or inactive are those of the source. The rule behind the calls is not given here. Where only a bound is given, the exact number is not on record here.

The MIC is the lowest concentration found to suppress growth. Take `c1ccc2[nH]c(-c3cscn3)nc2c1` [THIABENDAZOLE]: in [1], the MIC is above 3000 µM. Also, the Activity in experiment [2] was 6.8 h; in experiment [3], 6.2 h.

In experiment [1], `Cc1ccsc1/C=C/C1=NCCCN1C` [MORANTEL] came in with an MIC of 2800 µM (≈ 617 µg/mL). Further, the Activity worked out at 11 h in [2] and 11.3 h in experiment [3].

With `Cc1ncc([N+](=O)[O-])n1CCO` [METRONIDAZOLE], the Activity in experiment [4] was determined as 2.19 µm3/µm2; in [5] it was 2.17 µm; in [6], 1.63 µm2/µm3; in [7] it was 27.4%; in [8], 23.7 count; in experiment [9] it was 102 µm2.

As for `CN1CCCN=C1/C=C/c1cccc(O)c1` [OXANTEL], the MIC in experiment [1] was determined as 112 µM (≈ 24.2 µg/mL); in [10], 125 µM (≈ 27 µg/mL). In addition, the Activity in experiment [2] was 19.2 h; in experiment [11] it was 10 h; in experiment [3], 23.8 h; in experiment [12], 24 h; in experiment [13] it was “Dose-dependent effect”; in experiment [4] it was 1.44 µm3/µm2. Further, the Activity is 0.83 µm in [5]; 2.31 µm2/µm3 in [6]; 33.2% in experiment [7]; 18.3 count in experiment [8]; 124 µm2 in experiment [9]; 23.8% and 27% in experiment [16]. Further, the outcome in experiment [14], in experiment [15], in [17] and in experiment [18] was Active.

(Values after ChEMBL document CHEMBL1240384, “Inhibition of Porphyromonas gingivalis biofilm by oxantel” (2010).)
